From ChEMBL document CHEMBL1138290 (J Med Chem, 2007)
Each block holds one compound with its values, some of them ahead of it.

Legend:
[1] = target: Tubulin (Sus scrofa, UniProt P02554+P02550); experiment: Inhibition of porcine brain tubulin polymerization
[2] = system: K562; experiment: Antiproliferative activity against human K562 cells after 48 hrs; assay type: functional, cell-based; conditions: K562, 48 h
How it was run: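 Growth of K562 cells measured by counting cells with a hemocytometer after 48 h (2 days) of drug treatment. IC50 is the mean of at least three independent determinations.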

[3] = Antiproliferative activity against rat multidrug-resistant L12 cells after 48 hrs by XTT assay; assay type: functional, cell-based; conditions: L1.2, 48 h
How it was run: (§1)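 XTT proliferation assay with 48 h incubation with test compound. Each experiment run at least in duplicate (n = 2). IC50 calculated by nonlinear regression of dose-response curves.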

[4] = Antiproliferative activity against rat L12 cells after 48 hrs by XTT assay; assay type: functional, cell-based
[5] = system: L1210; experiment: Antiproliferative activity against mouse vincristine-resistant L1210 cells after 48 hrs by XTT assay; assay type: functional, cell-based; conditions: L1210, 48 h; how it was run: as §1
[6] = Cell cycle arrest in KB/HeLa cells assessed as accumulation at G2/M phase after 24 hrs by flow cytometric analysis; assay type: functional, cell-based; conditions: Homo sapiens
How it was run: (§2)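 Subconfluent KB/HeLa cells exposed to a range of compound concentrations for 24 h. Cell cycle phase distribution determined by flow cytometry. Experiments run at least in duplicate (n = 2).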

[7] = system: RKO; experiment: Cytotoxicity against human RKO cells with ectopic-inducible expression of p27kip1 after 48 hrs by XTT assay; assay type: functional, cell-based; how it was run: as §1
[8] = Cell cycle arrest in KB/HeLa cells assessed as accumulation at G1 phase at 316 nM after 24 hrs by flow cytometric analysis; assay type: functional, cell-based; conditions: Homo sapiens; how it was run: as §2
[9] = Cytotoxicity against human KB/HeLa cells after 48 hrs by XTT assay; assay type: functional, cell-based; how it was run: as §1
[10] = system: P388; experiment: Antiproliferative activity against mouse P388 cells after 48 hrs by XTT assay; assay type: functional, cell-based; conditions: P388, 48 h; how it was run: as §1
[11] = Cell cycle arrest in KB/HeLa cells assessed as accumulation at G1 phase at 10 nM after 24 hrs by flow cytometric analysis; assay type: functional, cell-based; conditions: Homo sapiens; how it was run: as §2
[12] = Cell cycle arrest in KB/HeLa cells assessed as accumulation at G2M phase at 31.6 nM after 24 hrs by flow cytometric analysis; assay type: functional, cell-based; conditions: Homo sapiens; how it was run: as §2
[13] = Cell cycle arrest in KB/HeLa cells assessed as accumulation at S phase at 3.16 nM after 24 hrs by flow cytometric analysis; assay type: functional, cell-based; conditions: Homo sapiens; how it was run: as §2
[14] = Cell cycle arrest in KB/HeLa cells assessed as accumulation at G2M phase at 10 nM after 24 hrs by flow cytometric analysis; assay type: functional, cell-based; conditions: Homo sapiens; how it was run: as §2
[15] = system: P388; experiment: Antiproliferative activity against mouse adriamycin-resistant P388 cells after 48 hrs by XTT assay; assay type: functional, cell-based; conditions: P388, 48 h; how it was run: as §1
[16] = Cell cycle arrest in KB/HeLa cells assessed as accumulation at S phase at 100 nM after 24 hrs by flow cytometric analysis; assay type: functional, cell-based; conditions: Homo sapiens; how it was run: as §2
[17] = Cell cycle arrest in KB/HeLa cells assessed as accumulation at G1 phase at 3.16 nM after 24 hrs by flow cytometric analysis; assay type: functional, cell-based; conditions: Homo sapiens; how it was run: as §2
[18] = Cell cycle arrest in KB/HeLa cells assessed as accumulation at G2M phase at 316 nM after 24 hrs by flow cytometric analysis; assay type: functional, cell-based; conditions: Homo sapiens; how it was run: as §2
[19] = Cell cycle arrest in KB/HeLa cells assessed as accumulation at G1 phase at 1 nM after 24 hrs by flow cytometric analysis; assay type: functional, cell-based; conditions: Homo sapiens; how it was run: as §2
[20] = Cell cycle arrest in KB/HeLa cells assessed as accumulation at G2M phase at 100 nM after 24 hrs by flow cytometric analysis; assay type: functional, cell-based; conditions: Homo sapiens; how it was run: as §2
[21] = Cell cycle arrest in KB/HeLa cells assessed as accumulation at G2M phase at 3.16 nM after 24 hrs by flow cytometric analysis; assay type: functional, cell-based; conditions: Homo sapiens
[22] = Cell cycle arrest in KB/HeLa cells assessed as accumulation at G2M phase at 1 nM after 24 hrs by flow cytometric analysis; assay type: functional, cell-based; conditions: Homo sapiens; how it was run: as §2
[23] = Cell cycle arrest in KB/HeLa cells assessed as accumulation at S phase at 31.6 nM after 24 hrs by flow cytometric analysis; assay type: functional, cell-based; conditions: Homo sapiens; how it was run: as §2
[24] = Cell cycle arrest in KB/HeLa cells assessed as accumulation at S phase at 10 nM after 24 hrs by flow cytometric analysis; assay type: functional, cell-based; conditions: Homo sapiens; how it was run: as §2
[25] = Cell cycle arrest in KB/HeLa cells assessed as accumulation at G1 phase at 100 nM after 24 hrs by flow cytometric analysis; assay type: functional, cell-based; conditions: Homo sapiens; how it was run: as §2
[26] = Cell cycle arrest in KB/HeLa cells assessed as accumulation at G1 phase at 31.6 nM after 24 hrs by flow cytometric analysis; assay type: functional, cell-based; conditions: Homo sapiens; how it was run: as §2
[27] = Cell cycle arrest in KB/HeLa cells assessed as accumulation at S phase at 316 nM after 24 hrs by flow cytometric analysis; assay type: functional, cell-based; conditions: Homo sapiens; how it was run: as §2
[28] = Cell cycle arrest in KB/HeLa cells assessed as accumulation at S phase at 1 nM after 24 hrs by flow cytometric analysis; assay type: functional, cell-based; conditions: Homo sapiens; how it was run: as §2

Compound: Cc1cccc(S(=O)(=O)Oc2c3ccccc3cc3sccc23)c1
IC50 [1]: 0.74 µM
IC50 [2]: 530 nM

Compound: COc1ccc(C=C2c3ccccc3C(=O)c3ccccc32)cc1O
EC50 [6]: 200 nM

Compound: COC(=O)Nc1nc2cc(C(=O)c3cccs3)ccc2[nH]1 [NOCODAZOLE]
IC50 [7]: > 14 µM
Activity [8]: 0.9%
IC50 [9]: 140 nM
IC50 [10]: 70 nM
IC50 [3]: 50 nM
Activity [11]: 64.2%
Activity [12]: 9.9%
Activity [13]: 24.8%
Activity [14]: 10%
IC50 [15]: 50 nM
Activity [16]: 26.1%
Activity [17]: 64.6%
IC50 [4]: 300 nM
Activity [18]: 93.2%
Activity [19]: 65.2%
Activity [20]: 51.4%
Activity [21]: 10.6%
Activity [22]: 11.1%
Activity [23]: 25.7%
Activity [24]: 25.7%
Activity [25]: 22.3%
EC50 [6]: 91 nM
Activity [26]: 64.4%
Activity [27]: 6%
Activity [28]: 23.6%

Compound: COc1ccc(S(=O)(=O)Oc2c3ccccc3c(Cl)c3ccccc23)cc1
IC50 [2]: 350 nM

Compound: CN(C)c1ccc(S(=O)(=O)Oc2c3ccccc3cc3sccc23)cc1
IC50 [1]: 0.94 µM
IC50 [2]: 80 nM

Compound: COc1ccc(S(=O)(=O)Oc2c3c(Cl)cccc3cc3cccc(Cl)c23)cc1
IC50 [1]: > 10 µM
IC50 [2]: 10000 nM

Compound: COc1cc([N+](=O)[O-])ccc1S(=O)(=O)Oc1c2ccccc2cc2sccc12
IC50 [2]: 1400 nM

Continued, in another order:

IC50 [1]: 1.27 µM
IC50 [2]: 170 nM
Compound: COc1ccc(S(=O)(=O)Oc2c3ccccc3cc3sccc23)cc1OC

IC50 [5]: > 5 µM
Compound: CC[C@]1(O)C[C@@H]2CN(CCc3c([nH]c4ccccc34)[C@@](C(=O)OC)(c3cc4c(cc3OC)N(C)[C@H]3[C@@](O)(C(N)=O)[C@H](O)[C@]5(CC)C=CCN6CC[C@]43[C@@H]65)C2)C1 [VINDESINE]
IC50 [3]: 260 nM
IC50 [4]: 1 nM

IC50 [1]: 0.71 µM
IC50 [2]: 130 nM
Compound: Nc1ccc(S(=O)(=O)Oc2c3ccccc3cc3sccc23)cc1

IC50 [1]: 0.39 µM
IC50 [2]: 480 nM
Compound: COc1cccc(S(=O)(=O)Oc2c3ccccc3cc3ccccc23)c1

IC50 [1]: 0.29 µM
IC50 [2]: 250 nM
Compound: COc1cccc(S(=O)(=O)Oc2c3ccccc3cc3sccc23)c1
